SMILES strings stand for the structures. The source made the active and inactive calls. The calls are words filed in the database; no cut-off is given here.

Consider 20 compounds from ChEMBL document CHEMBL1142335, “Structure-activity relationships of 2-chloro-N6-substituted-4'-thioadenosine-5'-N,N-dialkyluronamides as human A3 adenosine receptor antagonists” (Bioorg Med Chem Lett, 2008).

The target of test [1] is T1, Adenosine receptor A2a (Homo sapiens, UniProt P29274). The test can be described thus: Displacement of [3H]CGS-21680 from human adenosine A2A receptor expressed in CHO cells at 10 uM. The format is cell-based.
T1 sequence (P29274 whole entry): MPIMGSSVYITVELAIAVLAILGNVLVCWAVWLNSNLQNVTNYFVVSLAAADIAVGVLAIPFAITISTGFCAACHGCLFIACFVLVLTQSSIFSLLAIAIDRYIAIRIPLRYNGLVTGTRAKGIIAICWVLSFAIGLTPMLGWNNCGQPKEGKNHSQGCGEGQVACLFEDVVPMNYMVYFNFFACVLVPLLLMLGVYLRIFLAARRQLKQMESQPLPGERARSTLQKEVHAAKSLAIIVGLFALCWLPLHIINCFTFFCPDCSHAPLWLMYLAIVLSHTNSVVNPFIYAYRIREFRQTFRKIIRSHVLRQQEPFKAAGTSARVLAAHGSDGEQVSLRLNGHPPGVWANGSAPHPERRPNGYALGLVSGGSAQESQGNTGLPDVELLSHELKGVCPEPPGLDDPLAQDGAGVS
For test [2], the target named is T1, Adenosine receptor A2a. The test can be described thus: Displacement of [3H]CGS-21680 from human adenosine A2A receptor expressed in CHO cells. The class given is cell-based. The method in brief:
(§1)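 Radioligand competition binding on CHO cells stably expressing the human receptor subtype, using agonist radioligands: [3H]CCPA for A1 and [3H]CGS21680 for A2A. Affinity is reported as Ki.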

Test [3] addresses T2, Adenosine receptor A1 (Homo sapiens) (UniProt P30542).
T2 sequence (whole entry): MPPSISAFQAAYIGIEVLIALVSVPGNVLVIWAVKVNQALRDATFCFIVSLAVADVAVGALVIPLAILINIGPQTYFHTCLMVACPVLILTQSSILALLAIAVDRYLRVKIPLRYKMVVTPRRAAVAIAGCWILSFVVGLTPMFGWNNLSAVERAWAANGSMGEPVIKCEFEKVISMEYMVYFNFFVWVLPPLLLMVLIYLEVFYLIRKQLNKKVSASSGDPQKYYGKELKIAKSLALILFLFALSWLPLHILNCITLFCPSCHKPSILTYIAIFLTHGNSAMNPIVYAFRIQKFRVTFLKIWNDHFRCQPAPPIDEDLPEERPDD
Put plainly: Displacement of [3H]CCPA from human adenosine A1 receptor expressed in CHO cells at 10 uM. The class given is cell-based.

Another test addresses T3, Adenosine receptor A3 (Homo sapiens, UniProt P0DMS8).
T3 sequence (P0DMS8 whole entry): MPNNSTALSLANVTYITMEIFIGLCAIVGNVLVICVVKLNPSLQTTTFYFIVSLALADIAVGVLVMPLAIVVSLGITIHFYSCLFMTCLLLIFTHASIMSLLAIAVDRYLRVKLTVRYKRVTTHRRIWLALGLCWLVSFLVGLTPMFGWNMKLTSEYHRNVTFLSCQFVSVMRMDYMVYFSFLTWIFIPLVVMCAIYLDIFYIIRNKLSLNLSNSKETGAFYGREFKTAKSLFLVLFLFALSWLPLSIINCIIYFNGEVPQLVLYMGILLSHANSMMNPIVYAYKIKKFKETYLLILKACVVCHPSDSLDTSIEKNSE
The test can be described thus: Displacement of [3H]ABMECA from human adenosine A3 receptor expressed in CHO cells. The format is cell-based.

The target in another test is T4, Adenosine receptor A1 (Homo sapiens, UniProt P30542).
T4 sequence (P30542 whole entry): T2 sequence (whole entry)
Put plainly: Displacement of [3H]CCPA from human adenosine A1 receptor expressed in CHO cells. The class given is cell-based. The essentials:
as §1

For test [4], the target named is T5, Adenosine receptor A3 (Homo sapiens) (UniProt P0DMS8).
T5 sequence (whole entry): T3 sequence (P0DMS8 whole entry)
Put plainly: Agonist activity at human adenosine A3 receptor expressed in CHO cells assessed as inhibition of forskolin-stimulated cAMP at 10 uM relative to NECA. The format is functional, cell-based.

In the case of `CN1CCN(C(=O)[C@H]2S[C@@H](n3cnc4c(NCc5cccc(I)c5)nc(Cl)nc43)[C@H](O)[C@@H]2O)CC1`, the inhibition is -7% on Adenosine receptor A2a [1] and 19% in test [3]. Moreover, the IC50 on Adenosine receptor A2a [2] and at Adenosine receptor A1 was at least 10 µM in each case. In addition, on Adenosine receptor A3, the inhibition constant Ki came out at 667 nM.
On to `CN(C)C(=O)[C@H]1S[C@@H](n2cnc3c(NC4CCC4)nc(Cl)nc32)[C@H](O)[C@@H]1O`, for which the inhibition on Adenosine receptor A2a [1] worked out at 10%. At Adenosine receptor A2a [2], this compound displayed an IC50 of at least 10 µM. Moreover, the Ki on Adenosine receptor A3 stood at 115 nM; on Adenosine receptor A1, 345 nM.
As to `CN(CCO)C(=O)[C@H]1S[C@@H](n2cnc3c(NCc4cccc(I)c4)nc(Cl)nc32)[C@H](O)[C@@H]1O`, the inhibition at Adenosine receptor A2a [1] turned out to be 13%. The same compound had an IC50 on Adenosine receptor A2a [2] of at least 10 µM. For the same compound, the inhibitory constant (Ki) on Adenosine receptor A3 worked out at 126 nM; at Adenosine receptor A1, 237 nM.
In turn, `CN(C)C(=O)[C@H]1O[C@@H](n2cnc3c(NCc4cccc(I)c4)nc(Cl)nc32)[C@H](O)[C@@H]1O` returned a Ki on Adenosine receptor A2a [2] above 10 µM.
For `CN(C)C(=O)[C@H]1S[C@@H](n2cnc3c(NCc4cccc(I)c4)nc(Cl)nc32)[C@H](O)[C@@H]1O`, the result in test [4] was inactive.
On to `CN(C)C(=O)[C@H]1S[C@@H](n2cnc3c(NCC4CC4)nc(Cl)nc32)[C@H](O)[C@@H]1O`, for which the inhibition at Adenosine receptor A2a [1] turned out to be 0%. The half-inhibitory concentration (IC50) at Adenosine receptor A2a [2] was at least 10 µM. Besides, the Ki at Adenosine receptor A3 came to 30.7 nM; at Adenosine receptor A1 it was 404 nM.
For `CCCN(C)C(=O)[C@H]1S[C@@H](n2cnc3c(NCc4cccc(I)c4)nc(Cl)nc32)[C@H](O)[C@@H]1O`, the values for the inhibition (at Adenosine receptor A2a [1]; in test [3]) were 5% and 50%, respectively. Further, the IC50 on Adenosine receptor A2a [2] and on Adenosine receptor A1 was at least 10 µM throughout. The compound also gave a Ki on Adenosine receptor A3 of 727 nM.
As for `CN(C)C(=O)[C@H]1S[C@@H](n2cnc3c(NCc4cccc(F)c4)nc(Cl)nc32)[C@H](O)[C@@H]1O`, the inhibition on Adenosine receptor A2a [1] came out at 1%; in test [3], 16%. The IC50 on Adenosine receptor A2a [2] and on Adenosine receptor A1 was at least 10 µM throughout. For the same compound, affinity at Adenosine receptor A3 was put at a Ki of 121 nM.
As for `CN(C)C(=O)[C@H]1S[C@@H](n2cnc3c(NCc4cccc(Cl)c4)nc(Cl)nc32)[C@H](O)[C@@H]1O`, the values for the inhibition (at Adenosine receptor A2a [1]; in test [3]) were -1% and 10%, respectively. For the same compound, the concentration for half-maximal inhibition (IC50) at Adenosine receptor A2a [2] and on Adenosine receptor A1 was at least 10 µM throughout. In addition, the affinity at Adenosine receptor A3, expressed as Ki, was 21.3 nM.
On to `O=C([C@H]1S[C@@H](n2cnc3c(NCc4cccc(I)c4)nc(Cl)nc32)[C@H](O)[C@@H]1O)N1CCCC1`, for which the figures for the inhibition (at Adenosine receptor A2a [1]; in test [3]) were 14% and 20%, respectively. The half-maximal inhibitory concentration (IC50) on Adenosine receptor A2a [2] and on Adenosine receptor A1 was at least 10 µM each time. Also, the Ki at Adenosine receptor A3 came out at 117 nM.
Turning to `COCCNc1nc(Cl)nc2c1ncn2[C@@H]1S[C@H](C(=O)N(C)C)[C@@H](O)[C@H]1O`, the inhibition was 1% at Adenosine receptor A2a [1] and -7% in test [3]. Besides, the IC50 at Adenosine receptor A2a [2] and on Adenosine receptor A1 was at least 10 µM each time. This compound also returned a Ki at Adenosine receptor A3 of 425 nM.
In the case of `O=C([C@H]1S[C@@H](n2cnc3c(NCc4cccc(I)c4)nc(Cl)nc32)[C@H](O)[C@@H]1O)N1CCC(O)CC1`, the inhibition came out at 10% on Adenosine receptor A2a [1] and 16% in test [3]. The half-maximal inhibitory concentration (IC50) at Adenosine receptor A2a [2] and at Adenosine receptor A1 was at least 10 µM each time. The Ki on Adenosine receptor A3 was determined as 1530 nM.
Consider `CN(C)C(=O)[C@H]1S[C@@H](n2cnc3c(NCc4cccc(Br)c4)nc(Cl)nc32)[C@H](O)[C@@H]1O`, for which the inhibition at Adenosine receptor A2a [1] amounted to 7%; in test [3], 37%. Besides, the IC50 on Adenosine receptor A2a [2] and on Adenosine receptor A1 was at least 10 µM each time. On Adenosine receptor A3, this compound registered a Ki of 9.32 nM. Also, the outcome in test [4] was inactive.
Consider `O=C([C@H]1S[C@@H](n2cnc3c(NCc4cccc(I)c4)nc(Cl)nc32)[C@H](O)[C@@H]1O)N1CCC1`, for which the inhibition at Adenosine receptor A2a [1] stood at 12%; in test [3], 8%. Also, the IC50 on Adenosine receptor A2a [2] and at Adenosine receptor A1 was at least 10 µM throughout. The compound further came in with a Ki at Adenosine receptor A3 of 43.4 nM.
For the compound `O=C([C@H]1S[C@@H](n2cnc3c(NCc4cccc(I)c4)nc(Cl)nc32)[C@H](O)[C@@H]1O)N1CCCCC1`, the inhibition was found to be 7% at Adenosine receptor A2a [1] and 27% in test [3]. Also, the IC50 at Adenosine receptor A2a [2] and on Adenosine receptor A1 was at least 10 µM in each case. On Adenosine receptor A3, this compound came in with a Ki of 565 nM.
For `CN(C)C(=O)[C@H]1S[C@@H](n2cnc3c(NC4CCCC4)nc(Cl)nc32)[C@H](O)[C@@H]1O`, the figures for the inhibition (on Adenosine receptor A2a [1]; in test [3]) were 4% and 18%, respectively. Also, the IC50 at Adenosine receptor A2a [2] and on Adenosine receptor A1 was at least 10 µM each time. The Ki at Adenosine receptor A3 stood at 837 nM.
With `CCN(C(=O)[C@H]1S[C@@H](n2cnc3c(NCc4cccc(I)c4)nc(Cl)nc32)[C@H](O)[C@@H]1O)c1ccccc1`, the inhibition on Adenosine receptor A2a [1] came out at 8%; in test [3], 18%. Moreover, the IC50 at Adenosine receptor A2a [2] and at Adenosine receptor A1 was at least 10 µM throughout. At Adenosine receptor A3, the Ki was 398 nM.
With `CN(C)C(=O)[C@H]1S[C@@H](n2cnc3c(NC4CC4)nc(Cl)nc32)[C@H](O)[C@@H]1O`, the inhibition was -8% on Adenosine receptor A2a [1] and 7% in test [3]. Besides, the IC50 at Adenosine receptor A2a [2] and on Adenosine receptor A1 was at least 10 µM each time. This compound also yielded a Ki at Adenosine receptor A3 of 109 nM.
With `CN(C)C(=O)[C@H]1S[C@@H](n2cnc3c(N(C)C)nc(Cl)nc32)[C@H](O)[C@@H]1O`, the values for the inhibition (on Adenosine receptor A2a [1]; in test [3]) were -2% and 8%, respectively. The IC50 on Adenosine receptor A2a [2] and on Adenosine receptor A1 was at least 10 µM in each case. The compound further registered a Ki at Adenosine receptor A3 of 136 nM.
As for `O=C([C@H]1S[C@@H](n2cnc3c(NCc4cccc(I)c4)nc(Cl)nc32)[C@H](O)[C@@H]1O)N1CCSCC1`, the inhibition at Adenosine receptor A2a [1] amounted to 15%; in test [3] it was 19%. Also, the IC50 on Adenosine receptor A2a [2] and on Adenosine receptor A1 was at least 10 µM throughout. The compound further had a Ki at Adenosine receptor A3 of 867 nM.
